Assay results from ChEMBL document CHEMBL1156983, “Modulation of cell surface expression of nonactivated cholecystokinin receptors using bivalent ligand-induced internalization” (J Med Chem, 2010).
Calls of active or inactive are those of the source. No cut-off for these calls is given here.

Legend:
Format in all cases: cell-based
[1] = target: Mu-type opioid receptor (Homo sapiens) (UniProt P35372); experiment: Induction of receptor internalization in YC-tagged mu opioid receptor expressed in CHO cells after 90 mins
Mu-type opioid receptor (Homo sapiens), sequence (P35372 whole entry): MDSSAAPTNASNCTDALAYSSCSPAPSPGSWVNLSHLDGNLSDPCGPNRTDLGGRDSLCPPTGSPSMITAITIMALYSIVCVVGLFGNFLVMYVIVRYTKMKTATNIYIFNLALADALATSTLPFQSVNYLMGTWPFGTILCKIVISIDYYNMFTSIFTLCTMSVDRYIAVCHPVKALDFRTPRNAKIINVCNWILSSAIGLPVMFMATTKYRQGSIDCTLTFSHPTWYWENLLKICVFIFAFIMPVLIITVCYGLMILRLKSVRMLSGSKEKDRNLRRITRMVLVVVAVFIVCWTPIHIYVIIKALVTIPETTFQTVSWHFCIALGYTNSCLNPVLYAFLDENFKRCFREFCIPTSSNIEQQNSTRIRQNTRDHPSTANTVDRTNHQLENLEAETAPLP
Procedure, shortened: (§1)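 CHO cells stably coexpressing YN-tagged CCK2 and YC-tagged MOP receptors on coverslips, washed with PBS containing 0.08 mM CaCl2 and 0.1 mM MgCl2. Incubated with 100 nM ligand at 4 °C for 90 min, washed with ice-cold PBS, then moved to prewarmed 37 °C PBS for various times. Fixed in 2% paraformaldehyde; reconstituted YFP fluorescence imaged by epifluorescence microscopy.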

[2] = target: Mu-type opioid receptor (Homo sapiens) (UniProt P35372); experiment: Induction of receptor internalization in YC-tagged mu opioid receptor expressed in CHO cells at 4 degC; conditions: TDE = time-dependent effect; procedure, shortened: as §1
[3] = target: T1, Gastrin/cholecystokinin type B receptor (Homo sapiens) (UniProt P32239); experiment: Induction of receptor internalization in YN-tagged CCK2 receptor expressed in CHO cells at 4 degC; procedure, shortened: as §1
T1 sequence (whole entry): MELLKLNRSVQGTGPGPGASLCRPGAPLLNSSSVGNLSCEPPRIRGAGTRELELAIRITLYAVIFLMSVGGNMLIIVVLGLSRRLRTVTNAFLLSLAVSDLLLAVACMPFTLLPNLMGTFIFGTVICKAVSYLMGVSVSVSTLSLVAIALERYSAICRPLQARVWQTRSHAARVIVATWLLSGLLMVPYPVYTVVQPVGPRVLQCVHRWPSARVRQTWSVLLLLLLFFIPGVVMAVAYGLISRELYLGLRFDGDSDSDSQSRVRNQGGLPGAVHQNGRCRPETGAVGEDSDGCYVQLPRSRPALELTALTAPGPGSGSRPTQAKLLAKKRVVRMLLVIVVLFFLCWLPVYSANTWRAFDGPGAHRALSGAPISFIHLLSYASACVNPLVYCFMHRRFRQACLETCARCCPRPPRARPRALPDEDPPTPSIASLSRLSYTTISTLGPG

[4] = target: T1, Gastrin/cholecystokinin type B receptor (Homo sapiens); experiment: Induction of receptor internalization in YN-tagged CCK2 receptor expressed in CHO cells after 90 mins; procedure, shortened: as §1
[5] = target: Mu-type opioid receptor (Homo sapiens) (UniProt P35372); experiment: Induction of receptor internalization in YFP-tagged mu opioid receptor expressed in CHO cells
Procedure, shortened: (§2)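 CHO cells stably expressing YFP-tagged MOP or YFP-tagged CCK2 receptor on coverslips, washed in PBS with 0.08 mM CaCl2 and 0.1 mM MgCl2. Incubated with 100 nM ligand at 4 °C for 90 min, washed with ice-cold PBS, then warmed in 37 °C PBS for various times. Fixed with 2% paraformaldehyde; YFP localization imaged by epifluorescence.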

[6] = target: T1, Gastrin/cholecystokinin type B receptor (Homo sapiens); experiment: Induction of receptor internalization in YFP-tagged CCK2 receptor expressed in CHO cells; procedure, shortened: as §2

SMILES: CN1C(=O)[C@H](NC(=O)Nc2cccc(OCCNC(=O)COCC(=O)NNC(=O)COCC(=O)N[C@H]3CC[C@@]4(O)C5Cc6ccc(O)c7c6[C@@]4(CCN5)[C@H]3O7)c2)N=C(c2ccccc2)c2ccccc21
- Activity [1]: Active
- Activity [2]: tde
- Activity [3]: Active
- Activity [4]: Active

SMILES: C[C@@H](NC(=O)[C@@H](N)Cc1ccc(O)cc1)C(=O)NCC(=O)N(C)[C@@H](Cc1ccccc1)C(=O)NCCO
- Activity ([5]; TDE = time-dependent effect): tde

SMILES: Cc1cccc(NC(=O)N[C@@H]2N=C(c3ccccc3)c3ccccc3N(C)C2=O)c1
- Activity [6]: inactive

SMILES: CN1C(=O)[C@H](NC(=O)Nc2cccc(OCCNC(=O)COCC(=O)NCCCCCCNC(=O)COCC(=O)N[C@H]3CC[C@@]4(O)C5Cc6ccc(O)c7c6[C@@]4(CCN5)[C@H]3O7)c2)N=C(c2ccccc2)c2ccccc21
- Activity [1]: Active
- Activity [2]: tde
- Activity [3]: Active
- Activity [4]: Active

SMILES: CNC(=O)COCC(=O)NCCCCCCNC(=O)COCC(=O)NCCOc1cccc(NC(=O)N[C@@H]2N=C(c3ccccc3)c3ccccc3N(C)C2=O)c1
- Activity [1]: inactive
- Activity [6]: Active

SMILES: CN1C(=O)[C@H](NC(=O)Nc2cccc(OCCNC(=O)COCC(=O)N[C@H]3CC[C@@]4(O)C5Cc6ccc(O)c7c6[C@@]4(CCN5)[C@H]3O7)c2)N=C(c2ccccc2)c2ccccc21
- Activity [1]: inactive

SMILES: CN1C(=O)[C@H](NC(=O)Nc2cccc(OCCNC(=O)COCC(=O)NCCNC(=O)COCC(=O)N[C@H]3CC[C@@]4(O)C5Cc6ccc(O)c7c6[C@@]4(CCN5)[C@H]3O7)c2)N=C(c2ccccc2)c2ccccc21
- Activity [1]: Active
- Activity [2]: tde
- Activity [3]: Active
- Activity [4]: Active

SMILES: CNC(=O)COCC(=O)NCCCCNC(=O)COCC(=O)N[C@H]1CC[C@@]2(O)C3Cc4ccc(O)c5c4[C@@]2(CCN3C)[C@H]1O5
- Activity [1]: inactive
- Activity [5]: Active
